Molecules are shown by their SMILES. Among all 62,000 compounds or so, about 130 (0.21%) were called active.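 Rule for the calls: active = inhibition above the mean of all tested compounds plus 3 SD (cut at about 40% in these data); inactive = the rest.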 Shown is part of a subset that was picked to be rich in actives.

As a reminder, the inhibition is the relative decrease from the control value, in per cent.

The nature of the assay: lowered NF-kB luciferase signal in HEK293 cells – cell-based, HEK-293 luciferase reporter, PMA/ionomycin, luminescence, antigen receptor NF-kB inhibitor project, primary screen (AID 465).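 Note: 0% = stimulated DMSO wells and 100% = 10 µM reference inhibitor 5653914.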 As to conditions: HEK-293 NF-kB luciferase reporter, at 3 µM, active compounds read high. In outline:
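System: NF-kB luciferase reporter HEK-293 cells | Replication: Single test | Control set: DMSO vs reference inhibitor | Evaluation: % inhibition | Schedule: 1 h pretreatment, 16 h stimulation, 37 °C | Probe or stimulus: PMA with ionomycin | Compound dosing: One dose, 3 µM | Detection: Luciferase luminescence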
In the case of `CCCS(=O)(=O)C(=C1Nc2ccccc2N1)S(=O)(=O)CCC`, the inhibition is 3.3% (inactive).
`Nc1ccc(SCCN2C(=O)c3ccccc3C2=O)cc1`: the inhibition was 6.7% (inactive).
As to `COc1cccc2c(C)c(C(=O)O)[nH]c12`, the inhibition was 48.7% (active).
For the molecule `O=c1ccc2cc(S(=O)(=O)N3CCN(c4ccccc4)CC3)ccc2o1`, the inhibition was 10.7% (inactive).
Turning to `CC(=O)Oc1ccc(C(=O)Nc2nccs2)cc1`, the inhibition was 11.8% (inactive).
As for `O=S(=O)(/C=C/c1ccccc1)NCCc1ccccn1`, the inhibition was 3.3% (inactive).
In the case of `Cn1c(=O)c2c(nc(SCCNS(=O)(=O)c3ccccc3)n2C)n(C)c1=O`, the inhibition was 11.9% (inactive).
`CCc1cc(=O)oc2cc(OCC(=O)N3CCCc4ccccc43)ccc12`: the inhibition is 12.9% (inactive).
The figure for `Cc1ccc(C(=O)Nc2nnc(-c3ccncc3)s2)o1` is 7.3% (inactive); for `CCN(CC)CCCN1C(=O)C(=O)/C(=C(/O)c2c(C)nc3ccccn23)C1c1ccc(C)o1` (stereo not drawn) it is 13.6% (inactive).
With `O=C1NC(c2ccncc2)Nc2sc3c(c21)CCCC3` (stereo not drawn), the inhibition is 8% (inactive).
The figure for `CCn1nnc(NC(=O)c2c(OC)cccc2OC)n1` is 10.1% (inactive).
For the molecule `Cc1cc(C(=O)COC(=O)c2cccs2)c(C)n1-c1c(C)n(C)n(-c2ccccc2)c1=O`, the inhibition is 20% (inactive).
With `Cc1cccc2cc(CN(Cc3ccc4c(c3)OCO4)Cc3nnnn3C3CCCC3)c(=O)[nH]c12`, the inhibition is 26.6% (inactive).
Consider `CCCn1cc(SCC(N)=O)c2ccccc21`, for which the inhibition is 2.8% (inactive).
With `CC1(C)NC(=O)N(CCOc2cccc(Oc3ccccc3)c2)C1=O`, the inhibition is 21.8% (inactive).
As to `COCc1[nH]nc2c1C(C1C=CCCC1)C(C#N)=C(N)O2` (stereo not drawn), the inhibition was -9.1% (inactive).
As for `CCCC(NC(=O)c1ccccc1)c1nc2ccccc2n1Cc1ccc(C(=O)OC)o1` (stereo not drawn), the inhibition is 17.4% (inactive).
Consider `O=C(OCC(=O)N1CCCC1)c1ccco1`, for which the inhibition was 9.6% (inactive).
Turning to `CS(=O)(=O)N1CCN(C(=O)Cc2ccccc2)CC1`, the inhibition is 5.7% (inactive).
`Cc1ccc(-c2noc(CCC(N)=O)n2)cc1`: the inhibition is 19.8% (inactive).
On to `CC1CN(C(=O)CN2C(=O)NC(C)(c3ccccc3)C2=O)CC(C)O1` (stereo not drawn), for which the inhibition is 6.5% (inactive).
On to `COC(=O)Nc1ccc(S(=O)(=O)N(C)CC(F)(F)C(F)F)cc1`, for which the inhibition is 3.4% (inactive).
With `O=C(O)CCC(=O)Nc1ccc(N2CCOCC2)cc1`, the inhibition is 7.6% (inactive).
Take `c1n[nH]c(NCc2ccc3c(c2)OCO3)n1`: the inhibition was 0.1% (inactive).
As to `CCN(CC)S(=O)(=O)c1ccc2nc(COC(=O)c3n[nH]c4ccccc34)[nH]c2c1`, the inhibition is 12.4% (inactive).
`Cc1nc2ccc(S(=O)(=O)NCC(=O)O)cc2s1`: the inhibition was -0.6% (inactive).
Regarding `Cc1ccsc1C(=O)OCC(=O)c1cc(C)n(CC2CCCO2)c1C` (stereo not drawn), the inhibition is 55.2% (active).
With `COc1ccc(-c2nnn(Cc3nc(N)nc(N4CCCCC4)n3)n2)cc1`, the inhibition was 10.9% (inactive).
As to `COc1ccc(CCn2c(=N)c(C(=O)NCc3ccco3)cc3c(=O)n4cccc(C)c4nc32)cc1`, the inhibition was 7.9% (inactive).
Consider `O=C1NC(Nc2nc3ccccc3s2)(C(F)(F)F)C(=O)N1C1CCCCC1` (stereo not drawn), for which the inhibition is 50.1% (active).
With `COc1ccc(O)c(C(=O)c2cnc3onc(C(C)C)c3c2)c1`, the inhibition is 8.8% (inactive).
The same measure for `Cc1cc(C(=O)OCC(=O)NCc2ccco2)c(C)n1-c1ccccc1`: 41.7% (active).
Turning to `CCOC(=O)c1cc(C)sc1NC(=O)C1CCC1`, the inhibition was 0.1% (inactive).
As to `Cc1cc(C)c(NC(=O)CS(=O)CC(=O)Nc2cccnc2)c(C)c1` (stereo not drawn), the inhibition is 18.1% (inactive).
On to `CCCCC(CC)C(=O)Nc1ccc(Cl)cn1` (stereo not drawn), for which the inhibition was -0.6% (inactive).
On to `CCCCOc1ccc(-c2nnc(-c3ccco3)o2)cc1`, for which the inhibition was -34% (inactive).
In the case of `CC(=O)c1c(C)n([O-])c2ccccc2[n+]1=O`, the inhibition was 12.7% (inactive).
Turning to `CCC1=C/C(=C\c2ccc3c(c2)OCO3)C(=O)S1`, the inhibition was 21.2% (inactive).
With `CC(C)Cc1ccc(S(=O)(=O)N2CCN(C(=O)c3ccco3)CC2)cc1`, the inhibition was 9.1% (inactive).
As for `CCCn1c(SCC(=O)Nc2cccc(C(=O)OCC)c2)nnc1-c1ccoc1C`, the inhibition was -4.2% (inactive).
On to `Cc1ccc(NC(=O)CCNS(=O)(=O)c2ccc3c(c2)oc(=O)n3C)cc1C`, for which the inhibition was 13.6% (inactive).
For `CCCCNc1nc2ccccc2nc1NS(=O)(=O)c1cccs1`, the inhibition was 3.3% (inactive).
The figure for `CC(CCO)Nc1nc2c([nH]1)c(=O)n(C)c(=O)n2C` (stereo not drawn) is 22.2% (inactive).
As for `CCC(=O)Nc1cccc(NC(=O)CSc2nnc(-c3ccc(NS(C)(=O)=O)cc3)n2C)c1`, the inhibition was 1.5% (inactive).
The figure for `O=C(COC(=O)C12CC3CC(CC(C3)C1)C2)NCc1ccco1` is 3.7% (inactive); for `Cc1csc(NC(=O)C2CCCN2C(=O)OCC(C)C)n1` (stereo not drawn) it is 3.7% (inactive); for `Cc1nnc(SCC(=O)N(C(C)C)C(C)C)nc1C` it is 6.1% (inactive).
The figure for `Cc1cccc(-n2c(N)c(C(=O)N3CCN(C)CC3)sc2=S)c1` is 8.2% (inactive); for `Cc1ccc(NC(=O)CN2CCC3(O)CCCCC3C2c2ccc3c(c2)OCO3)c(C)c1` (stereo not drawn) it is 0.9% (inactive); for `Cc1ccc(-c2cc(C(F)(F)F)n3nc(C(=O)N4CCCC4)cc3n2)cc1` it is 13.3% (inactive).
Consider `O=C(CN1CCN(C(=O)c2ccco2)CC1)Nc1ccc(Cl)c(C(F)(F)F)c1`, for which the inhibition was 3.2% (inactive).
The figure for `CCn1cc(C(=O)NC2CCCCCC2)c(=O)c2cc(S(=O)(=O)N3CCCCC3)ccc21` is 20.8% (inactive); for `Fc1ccc(Cn2nnnc2C(c2cccs2)N2CCCCCC2)cc1` (stereo not drawn) it is 9.2% (inactive); for `O=C(Nn1cnc2ccccc2c1=O)c1ccc(F)cc1Cl` it is -16.4% (inactive).
For the molecule `Cc1nn(-c2ccccc2)c(C)c1C(=O)OCC(=O)NC(=O)NC1CCCCC1`, the inhibition was 8.4% (inactive).
The figure for `O=C(CSc1ncccn1)NC(=O)NCc1ccccc1` is 13.2% (inactive); for `COc1ccc(OC)c(NC(=O)CSc2nc3cccnc3n2C)c1` it is 18.9% (inactive); for `NC(=O)C1CC=CCC1C(=O)OCC(Cl)=C(Cl)Cl` (stereo not drawn) it is 0.1% (inactive).
With `CCOC(=O)CSc1nnc(CNC(=O)c2cccs2)n1-c1cc(OC)ccc1OC`, the inhibition was 9.1% (inactive).
Turning to `CCOC(=O)N1CCN(C(=O)c2cc3c(ccc4ccccc43)oc2=O)CC1`, the inhibition is 12.5% (inactive).
In the case of `COC(=O)c1ccc2c(=O)n(CC3CCCO3)c(=S)[nH]c2c1` (stereo not drawn), the inhibition was 12.2% (inactive).
On to `Cc1[nH]c2ccccc2c1C(=O)CSCC(=O)O`, for which the inhibition is 16% (inactive).

(Values after PubChem BioAssay AID465 (The Scripps Research Institute Molecular Screening Center, 2006).)
